# pIC50, pKi: −log10 of the molar value.
# Legend:
# [1] = target: T1, Metabotropic glutamate receptor 1 (Homo sapiens, UniProt Q13255); assay: Binding affinity to mGluR1
# [2] = target: Metabotropic glutamate receptor 1 (Rattus norvegicus) (UniProt P23385); assay: Binding affinity to mGluR1 in Sprague-Dawley rat whole brain assessed as reduction of total radioactivity at 0.023 nM after 30 mins by autoradiography in presence of mGluRl antagonist FPTQ; set-up: scale not given: the % may be the effect or the level left
# [3] = target: Metabotropic glutamate receptor 1 (Rattus norvegicus) (UniProt P23385); assay: Binding affinity to mGluR1 in Sprague-Dawley rat pons-medulla at 0.023 nM after 30 mins by autoradiography; settings: tested as the 18F-labelled form
# Summary of the method: (§1)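 Rat brain sections were preincubated 3 × 5 min at room temperature in 50 mM Tris–HCl, pH 7.4, with 1.2 mM MgCl2 and 2 mM CaCl2. They were then incubated 30 min at room temperature in fresh buffer with 0.023 nM [18F]ligand, alone or with MPEP at two levels. Sections were washed 3 × 5 min in cold buffer, rinsed in cold water and dried. Imaging-plate autoradiography followed; regional PSL/mm2 was taken minus 1.5 PSL/mm2 background. Means ± SD, n = 6–8 per group.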
# [4] = target: T1, Metabotropic glutamate receptor 1; assay: Binding affinity to human mGluR1
# [5] = target: Metabotropic glutamate receptor 1 (Rattus norvegicus) (UniProt P23385); assay: Binding affinity to mGluR1 in Sprague-Dawley rat cerebellum at 0.023 nM after 30 mins by autoradiography; assay type: tissue-based; settings: tested as the 18F-labelled form; summary of the method: as §1
# [6] = target: Metabotropic glutamate receptor 1 (Rattus norvegicus) (UniProt P23385); assay: Binding affinity to mGluR1 in Sprague-Dawley rat hippocampus at 0.023 nM after 30 mins by autoradiography in presence of 1 uM of mGluR5 antagonist MPEP; assay type: tissue-based; settings: tested as the 18F-labelled form; summary of the method: as §1
# [7] = target: Metabotropic glutamate receptor 1 (Rattus norvegicus) (UniProt P23385); assay: Binding affinity to mGluR1 in Sprague-Dawley rat cerebral cortex at 0.023 nM after 30 mins by autoradiography in presence of 1 uM of mGluR5 antagonist MPEP; assay type: tissue-based; settings: tested as the 18F-labelled form; summary of the method: as §1
# [8] = target: Metabotropic glutamate receptor 1 (Rattus norvegicus) (UniProt P23385); assay: Binding affinity to mGluR1 in Sprague-Dawley rat olfactory bulb at 0.023 nM after 30 mins by autoradiography; settings: tested as the 18F-labelled form; summary of the method: as §1
# [9] = target: Metabotropic glutamate receptor 1 (Rattus norvegicus) (UniProt P23385); assay: Binding affinity to mGluR1 in Sprague-Dawley rat striatum at 0.023 nM after 30 mins by autoradiography; settings: tested as the 18F-labelled form; summary of the method: as §1
# [10] = target: Metabotropic glutamate receptor 1 (Rattus norvegicus) (UniProt P23385); assay: Binding affinity to mGluR1 in Sprague-Dawley rat olfactory bulb at 0.023 nM after 30 mins by autoradiography in presence of 10 uM of mGluR5 antagonist MPEP; settings: tested as the 18F-labelled form; summary of the method: as §1
# [11] = target: Metabotropic glutamate receptor 1 (Rattus norvegicus) (UniProt P23385); assay: Binding affinity to mGluR1 in Sprague-Dawley rat cerebellum at 0.023 nM after 30 mins by autoradiography in presence of 10 uM of mGluR5 antagonist MPEP; assay type: tissue-based; settings: tested as the 18F-labelled form; summary of the method: as §1
# [12] = target: Metabotropic glutamate receptor 1 (Rattus norvegicus) (UniProt P23385); assay: Binding affinity to mGluR1 in Sprague-Dawley rat brain assessed as decrease of total binding at 0.023 nM after 30 mins by autoradiography in presence of 10 uM of mGluR5 antagonist MPEP; assay type: tissue-based; set-up: scale not given: the % may be the effect or the level left; summary of the method: as §1
# [13] = target: Metabotropic glutamate receptor 1 (Rattus norvegicus) (UniProt P23385); assay: Binding affinity to mGluR1 in Sprague-Dawley rat thalamus at 0.023 nM after 30 mins by autoradiography in presence of 10 uM of mGluR5 antagonist MPEP; settings: tested as the 18F-labelled form; summary of the method: as §1
# [14] = target: Metabotropic glutamate receptor 1 (Rattus norvegicus) (UniProt P23385); assay: Binding affinity to mGluR1 in Sprague-Dawley rat thalamus at 0.023 nM after 30 mins by autoradiography; assay type: tissue-based; settings: tested as the 18F-labelled form; summary of the method: as §1
# [15] = target: Metabotropic glutamate receptor 1 (Rattus norvegicus) (UniProt P23385); assay: Binding affinity to mGluR1 in Sprague-Dawley rat cerebral cortex at 0.023 nM after 30 mins by autoradiography; assay type: tissue-based; settings: tested as the 18F-labelled form; summary of the method: as §1
# [16] = target: Metabotropic glutamate receptor 1 (Rattus norvegicus) (UniProt P23385); assay: Binding affinity to mGluR1 in Sprague-Dawley rat thalamus at 0.023 nM after 30 mins by autoradiography in presence of 1 uM of mGluR5 antagonist MPEP; assay type: tissue-based; settings: tested as the 18F-labelled form; summary of the method: as §1
# [17] = target: Metabotropic glutamate receptor 1 (Rattus norvegicus) (UniProt P23385); assay: Binding affinity to mGluR1 in Sprague-Dawley rat whole brain at 0.023 nM after 30 mins by autoradiography in presence of mGluRl antagonist FPTQ
# Summary of the method: (§2)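 Sections were incubated as for the regional assay: 0.023 nM [18F]ligand, 30 min at room temperature, in 50 mM Tris–HCl pH 7.4 with MgCl2 and CaCl2, after 3 × 5 min preincubation. Unlabeled ligand or JNJ-16259685 was co-incubated to define specific binding. Sections were washed cold and exposed to imaging plates. ROIs covered the whole brain; values are PSL/mm2 minus background. n = 6–8.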
# [18] = target: Metabotropic glutamate receptor 1 (Rattus norvegicus) (UniProt P23385); assay: Binding affinity to mGluR1 in Sprague-Dawley rat cerebellum at 0.023 nM after 30 mins by autoradiography in presence of 1 uM of mGluR5 antagonist MPEP; assay type: tissue-based; settings: tested as the 18F-labelled form; summary of the method: as §1
# [19] = target: Metabotropic glutamate receptor 1 (Rattus norvegicus) (UniProt P23385); assay: Binding affinity to mGluR1 in Sprague-Dawley rat cerebral cortex at 0.023 nM after 30 mins by autoradiography in presence of 10 uM of mGluR5 antagonist MPEP; assay type: tissue-based; settings: tested as the 18F-labelled form; summary of the method: as §1
# [20] = target: Metabotropic glutamate receptor 1 (Rattus norvegicus) (UniProt P23385); assay: Binding affinity to mGluR1 in Sprague-Dawley rat striatum at 0.023 nM after 30 mins by autoradiography in presence of 1 uM of mGluR5 antagonist MPEP; assay type: tissue-based; settings: tested as the 18F-labelled form; summary of the method: as §1
# [21] = target: Metabotropic glutamate receptor 1 (Rattus norvegicus) (UniProt P23385); assay: Binding affinity to mGluR1 in Sprague-Dawley rat olfactory bulb at 0.023 nM after 30 mins by autoradiography in presence of 1 uM of mGluR5 antagonist MPEP; settings: tested as the 18F-labelled form; summary of the method: as §1
# [22] = target: Metabotropic glutamate receptor 1 (Rattus norvegicus) (UniProt P23385); assay: Binding affinity to mGluR1 in Sprague-Dawley rat pons-medulla at 0.023 nM after 30 mins by autoradiography in presence of 10 uM of mGluR5 antagonist MPEP; settings: tested as the 18F-labelled form; summary of the method: as §1
# [23] = target: Metabotropic glutamate receptor 1 (Mus musculus, UniProt P97772); assay: Binding affinity to mouse mGluR1
# [24] = target: Metabotropic glutamate receptor 1 (Rattus norvegicus) (UniProt P23385); assay: Binding affinity to mGluR1 in Sprague-Dawley rat striatum at 0.023 nM after 30 mins by autoradiography in presence of 10 uM of mGluR5 antagonist MPEP; assay type: tissue-based; settings: tested as the 18F-labelled form; summary of the method: as §1
# [25] = target: Metabotropic glutamate receptor 1 (Rattus norvegicus) (UniProt P23385); assay: Binding affinity to mGluR1 in Sprague-Dawley rat pons-medulla at 0.023 nM after 30 mins by autoradiography in presence of 1 uM of mGluR5 antagonist MPEP; settings: tested as the 18F-labelled form; summary of the method: as §1
# [26] = target: Metabotropic glutamate receptor 1 (Rattus norvegicus) (UniProt P23385); assay: Binding affinity to mGluR1 in Sprague-Dawley rat hippocampus at 0.023 nM after 30 mins by autoradiography; assay type: tissue-based; settings: tested as the 18F-labelled form; summary of the method: as §1
# [27] = target: Metabotropic glutamate receptor 1 (Rattus norvegicus) (UniProt P23385); assay: Binding affinity to mGluR1 in Sprague-Dawley rat hippocampus at 0.023 nM after 30 mins by autoradiography in presence of 10 uM of mGluR5 antagonist MPEP; assay type: tissue-based; settings: tested as the 18F-labelled form; summary of the method: as §1
# [28] = target: Metabotropic glutamate receptor 1 (Rattus norvegicus) (UniProt P23385); assay: Binding affinity to mGluR1 in Sprague-Dawley rat whole brain at 0.023 nM after 30 mins by autoradiography in presence of mGluRl antagonist JNJ-16259685; summary of the method: as §2
# T1 sequence (Q13255 whole entry): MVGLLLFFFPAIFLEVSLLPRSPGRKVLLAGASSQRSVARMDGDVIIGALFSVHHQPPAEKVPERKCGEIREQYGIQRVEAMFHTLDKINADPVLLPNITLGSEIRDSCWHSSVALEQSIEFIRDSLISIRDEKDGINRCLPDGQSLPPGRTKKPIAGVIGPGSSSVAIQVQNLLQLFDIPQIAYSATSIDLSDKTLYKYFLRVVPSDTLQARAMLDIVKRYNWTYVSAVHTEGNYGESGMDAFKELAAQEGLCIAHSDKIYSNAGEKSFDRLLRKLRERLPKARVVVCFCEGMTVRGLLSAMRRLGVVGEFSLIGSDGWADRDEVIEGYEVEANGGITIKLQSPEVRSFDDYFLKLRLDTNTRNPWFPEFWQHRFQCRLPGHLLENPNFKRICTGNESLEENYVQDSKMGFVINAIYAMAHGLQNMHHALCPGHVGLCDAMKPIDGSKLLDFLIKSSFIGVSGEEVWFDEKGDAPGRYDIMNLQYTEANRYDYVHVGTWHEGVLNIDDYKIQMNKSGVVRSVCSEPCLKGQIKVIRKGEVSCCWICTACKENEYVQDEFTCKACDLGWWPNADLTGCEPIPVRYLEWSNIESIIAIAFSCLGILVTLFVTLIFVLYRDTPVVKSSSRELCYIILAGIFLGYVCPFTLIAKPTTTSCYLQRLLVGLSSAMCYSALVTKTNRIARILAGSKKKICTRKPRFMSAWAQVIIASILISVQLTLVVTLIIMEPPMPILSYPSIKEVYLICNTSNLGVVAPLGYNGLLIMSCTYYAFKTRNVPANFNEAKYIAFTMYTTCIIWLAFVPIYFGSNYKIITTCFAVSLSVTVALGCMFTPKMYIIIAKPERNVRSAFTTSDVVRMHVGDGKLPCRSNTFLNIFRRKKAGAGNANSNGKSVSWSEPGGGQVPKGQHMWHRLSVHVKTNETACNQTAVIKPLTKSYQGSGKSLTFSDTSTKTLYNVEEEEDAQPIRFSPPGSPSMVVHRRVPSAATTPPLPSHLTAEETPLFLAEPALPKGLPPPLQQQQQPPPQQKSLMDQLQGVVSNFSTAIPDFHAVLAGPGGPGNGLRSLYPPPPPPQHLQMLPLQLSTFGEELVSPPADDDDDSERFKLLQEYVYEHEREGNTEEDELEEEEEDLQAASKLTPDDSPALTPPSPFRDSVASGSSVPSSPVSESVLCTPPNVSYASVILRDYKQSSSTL
# Chain of Metabotropic glutamate receptor 1 (Rattus norvegicus) (P23385 19-1199 limits assumed): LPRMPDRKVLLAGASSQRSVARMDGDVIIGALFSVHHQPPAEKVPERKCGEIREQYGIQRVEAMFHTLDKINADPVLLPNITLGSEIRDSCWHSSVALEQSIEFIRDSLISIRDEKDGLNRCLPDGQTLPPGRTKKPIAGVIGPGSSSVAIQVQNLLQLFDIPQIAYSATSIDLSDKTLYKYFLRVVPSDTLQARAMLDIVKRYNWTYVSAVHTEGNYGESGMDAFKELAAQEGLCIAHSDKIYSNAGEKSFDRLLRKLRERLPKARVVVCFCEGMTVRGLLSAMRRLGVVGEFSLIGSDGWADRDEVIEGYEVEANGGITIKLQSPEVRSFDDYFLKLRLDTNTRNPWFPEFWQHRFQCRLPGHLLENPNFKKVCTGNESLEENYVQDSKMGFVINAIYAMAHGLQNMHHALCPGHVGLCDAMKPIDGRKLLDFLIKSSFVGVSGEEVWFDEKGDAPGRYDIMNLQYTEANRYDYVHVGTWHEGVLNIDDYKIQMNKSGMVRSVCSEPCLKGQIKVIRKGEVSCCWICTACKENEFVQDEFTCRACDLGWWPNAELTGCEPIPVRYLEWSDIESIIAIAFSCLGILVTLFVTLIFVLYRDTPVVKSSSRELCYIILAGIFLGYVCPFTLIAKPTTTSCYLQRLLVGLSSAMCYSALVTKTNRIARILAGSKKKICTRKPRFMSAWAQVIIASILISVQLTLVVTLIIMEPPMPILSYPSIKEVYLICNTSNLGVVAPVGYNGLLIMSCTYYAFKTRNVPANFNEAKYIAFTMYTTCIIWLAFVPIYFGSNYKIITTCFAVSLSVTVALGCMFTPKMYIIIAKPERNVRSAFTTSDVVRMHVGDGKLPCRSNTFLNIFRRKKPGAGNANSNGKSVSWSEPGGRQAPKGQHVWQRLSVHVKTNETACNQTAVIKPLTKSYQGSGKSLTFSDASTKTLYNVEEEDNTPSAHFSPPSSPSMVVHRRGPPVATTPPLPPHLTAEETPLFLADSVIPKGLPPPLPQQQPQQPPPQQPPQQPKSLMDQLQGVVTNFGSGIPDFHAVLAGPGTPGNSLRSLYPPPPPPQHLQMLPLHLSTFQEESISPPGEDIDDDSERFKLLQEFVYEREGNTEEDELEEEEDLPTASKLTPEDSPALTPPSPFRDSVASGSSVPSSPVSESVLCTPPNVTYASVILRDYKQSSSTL
# Chain of Metabotropic glutamate receptor 1 (Mus musculus, UniProt P97772) (P97772 whole entry): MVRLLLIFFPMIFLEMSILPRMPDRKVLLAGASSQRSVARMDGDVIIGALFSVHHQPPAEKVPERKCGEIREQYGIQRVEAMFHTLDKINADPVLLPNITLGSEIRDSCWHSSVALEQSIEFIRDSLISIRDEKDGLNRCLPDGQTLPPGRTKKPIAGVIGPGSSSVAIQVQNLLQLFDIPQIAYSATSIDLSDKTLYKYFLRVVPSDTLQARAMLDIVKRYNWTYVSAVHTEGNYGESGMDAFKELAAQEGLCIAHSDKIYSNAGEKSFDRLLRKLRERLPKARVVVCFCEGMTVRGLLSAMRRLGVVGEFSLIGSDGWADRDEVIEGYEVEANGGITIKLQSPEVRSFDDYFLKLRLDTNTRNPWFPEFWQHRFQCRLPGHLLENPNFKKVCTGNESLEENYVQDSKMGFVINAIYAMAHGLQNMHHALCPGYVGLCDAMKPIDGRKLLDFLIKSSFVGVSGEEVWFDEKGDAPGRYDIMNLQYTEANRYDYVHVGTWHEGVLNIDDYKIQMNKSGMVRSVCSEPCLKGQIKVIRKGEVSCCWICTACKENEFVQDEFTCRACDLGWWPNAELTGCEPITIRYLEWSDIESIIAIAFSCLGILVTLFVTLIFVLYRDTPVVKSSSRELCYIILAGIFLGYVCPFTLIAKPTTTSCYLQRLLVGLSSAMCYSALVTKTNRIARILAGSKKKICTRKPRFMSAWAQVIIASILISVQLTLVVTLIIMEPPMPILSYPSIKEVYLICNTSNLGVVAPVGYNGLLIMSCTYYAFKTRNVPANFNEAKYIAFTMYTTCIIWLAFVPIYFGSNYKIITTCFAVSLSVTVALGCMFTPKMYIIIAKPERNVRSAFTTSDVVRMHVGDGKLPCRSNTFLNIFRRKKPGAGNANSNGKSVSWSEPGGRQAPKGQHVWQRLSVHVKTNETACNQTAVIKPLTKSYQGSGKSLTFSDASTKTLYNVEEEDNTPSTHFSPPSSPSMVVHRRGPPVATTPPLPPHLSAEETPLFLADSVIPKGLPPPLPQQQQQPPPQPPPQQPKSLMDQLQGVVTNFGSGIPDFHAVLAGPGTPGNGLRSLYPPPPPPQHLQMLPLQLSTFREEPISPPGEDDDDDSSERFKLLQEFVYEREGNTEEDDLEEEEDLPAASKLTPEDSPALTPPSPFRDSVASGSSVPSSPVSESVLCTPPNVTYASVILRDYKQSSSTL
smiles,measurement,setting,value
COCCN([11CH3])Cc1ccc2nc3sc(C(=O)N(C)C4CCCCC4)cn3c2c1,pKi,[1],8.32
CCCN1Cc2cc(-c3nnn(-c4cccnc4[18F])c3C)ccc2C1=O,pKi,[1],9.40
Cc1c(-c2ccc3ncccc3c2)nnn1-c1cccnc1F,Activity,[2],< 3%
same,Activity,[3],17.5 PSL/mm2
same,pIC50,[4],8.44
same,Activity,[5],409 PSL/mm2
same,Activity,[6],97.4 PSL/mm2
same,Activity,[7],23.6 PSL/mm2
same,Activity,[8],88.7 PSL/mm2
same,Activity,[9],70.7 PSL/mm2
same,Activity,[10],49 PSL/mm2
same,Activity,[11],285 PSL/mm2
same,Activity,[12],30%
same,Activity,[13],116 PSL/mm2
same,Activity,[14],189 PSL/mm2
same,Activity,[15],28.2 PSL/mm2
same,Activity,[16],169 PSL/mm2
same,Activity,[17],0.6 PSL/mm2
same,Activity,[18],398 PSL/mm2
same,Activity,[19],15.7 PSL/mm2
same,Activity,[20],61.7 PSL/mm2
same,Activity,[21],76 PSL/mm2
same,Activity,[22],9.5 PSL/mm2
same,pIC50,[23],8.85
same,Activity,[24],40.1 PSL/mm2
same,Activity,[25],15.2 PSL/mm2
same,Activity,[26],112 PSL/mm2
same,Activity,[27],69.4 PSL/mm2
same,Activity,[28],0.5 PSL/mm2
CCc1cc2cc(C(=O)[C@H]3CC[C@@H](OC)CC3)ccc2nc1[11CH3],pKi,[1],9.06
CO[C@H]1CC[C@@H](C(=O)c2ccc3nc4c(cc3c2)CCCO4)CC1,pKi,[1],9.47

# From ChEMBL document CHEMBL1641444, “Synthesis and evaluation of 6-[1-(2-[(18)F]fluoro-3-pyridyl)-5-methyl-1H-1,2,3-triazol-4-yl]quinoline for positron emission tomography imaging of the metabotropic glutamate receptor type 1 in brain” (Bioorg Med Chem, 2011)
